Source: ChEMBL document CHEMBL1157436, “Efficient synthesis and neuroprotective effect of substituted 1,3-diphenyl-2-propen-1-ones” (2008)

Tests used:
Format in all cases: functional
[1] = DPPH radical scavenging activity at 10 uM
[2] = DPPH radical scavenging activity at 200 uM
BV-2 [3] = assay: Inhibition of NO production in LPS-induced mouse BV2 microglia cells at 20 uM
Summary of the method: (§1)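 BV-2 microglia were exposed to LPS (1 µg/mL) alone or with compound at 10 or 20 µM for 24 h at 37 °C. Nitrite was then measured in medium sampled at the end of incubation. Data are mean ± SE of three independent experiments, each run in triplicate.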

[4] = Neuroprotective effect against glutamate-induced toxicity in ICR mouse cultured cortical neurons assessed as cell viability at 10 uM; details: Cortical neurone, read-out: Activity
Summary of the method: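 Cultured cortical neurons were co-treated with 60 µM glutamate and compound for 24 h at 37 °C. WST-1 was then added at 1:10 in the conditioned medium for 2 h at 37 °C. Formazan absorbance was read at 450 nm against a 650 nm reference and normalized to untreated control wells. Data are mean ± SE of three independent experiments in triplicate.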

[5] = DPPH radical scavenging activity at 50 uM
[6] = DPPH radical scavenging activity at 100 uM
BV-2 [7] = assay: Inhibition of NO production in LPS-induced mouse BV2 microglia cells at 10 uM; summary of the method: as §1

SMILES	Activity [1] [%]	Activity [2] [%]	Activity (BV-2 [3]) [µM]	viability at 10 µM [4] [%]	Activity [5] [%]	Activity [6] [%]	Activity (BV-2 [7]) [µM]
COc1cccc(/C=C/C(=O)c2ccc3c(c2)OCO3)c1O	13.9	22.2	16.44	56	14.9	18.6	22.62
COc1cc(/C=C/C(=O)c2ccc3c(c2)OCO3)ccc1O	7.9	25.1	11.32	79	12	14.1	12.63
COc1ccc(/C=C/C(=O)c2ccc3c(c2)OCO3)cc1O	8.75	11	12.44	69	9.14	9.63	21.3
Cc1c(C)c2c(c(C)c1O)CCC(C)(C(=O)O)O2 (stereo not drawn)	12.1	78.2			30.2	62.4	
COc1cc(/C=C/C(=O)c2ccccc2)ccc1O	7.53	22.6	13.16	62	11.8	14.4	16.14
COc1cc(/C=C/C(=O)c2ccc(OC)c(F)c2)ccc1O	17.8	37.5	6.23	79	18.9	28.4	14.21
COc1cc(/C=C/C(=O)c2cc(F)c(F)c(F)c2)ccc1O	22.9	38	12.11	61	23.5	32	19.82
COc1ccc(/C=C/C(=O)c2cc(F)c(F)c(F)c2)cc1O	1.99	5.29	22	63	2.71	3.25	25.07
COc1cc(/C=C/C=O)ccc1O	2.37	10.6			0.28	0.43	
COc1ccc(/C=C/C(=O)c2ccc(OC)c(F)c2)cc1O	1.55	5.02	19.98	80	1.68	2.73	23.4
COc1ccc(/C=C/C(=O)c2ccc3c(c2)OCO3)cc1OC	3.27	1.56	20.6	61	1.95	1.75	25.69
COc1cccc(/C=C/C(=O)c2ccccc2)c1O	5.4	11	15.69	58	6.09	7.94	17.62
COc1ccc(/C=C/C(=O)c2ccccc2)cc1O	1.26	5.38	16.04	67	1.46	2.05	18.93
COc1cccc(/C=C/C(=O)c2cc(F)c(F)c(F)c2)c1O	3.08	6.81	14.72	71	3.28	5.5	18.05
Oc1ccc(/C=C/c2cc(O)cc(O)c2)cc1	9.45	33.8			8.44	28.4	
COc1ccc(C(=O)/C=C/c2cccc(OC)c2O)cc1F	1.74	2.87	14.19	75	1.14	2.42	19.55
